Results collected from several papers.
Compare with care: the assays were run in different laboratories.
Target: Cyclin-dependent kinase-like 5 (CDKL5, Homo sapiens, UniProt O76039)
Tested at: 1 µM
Residues used in one study (O76039 1-960): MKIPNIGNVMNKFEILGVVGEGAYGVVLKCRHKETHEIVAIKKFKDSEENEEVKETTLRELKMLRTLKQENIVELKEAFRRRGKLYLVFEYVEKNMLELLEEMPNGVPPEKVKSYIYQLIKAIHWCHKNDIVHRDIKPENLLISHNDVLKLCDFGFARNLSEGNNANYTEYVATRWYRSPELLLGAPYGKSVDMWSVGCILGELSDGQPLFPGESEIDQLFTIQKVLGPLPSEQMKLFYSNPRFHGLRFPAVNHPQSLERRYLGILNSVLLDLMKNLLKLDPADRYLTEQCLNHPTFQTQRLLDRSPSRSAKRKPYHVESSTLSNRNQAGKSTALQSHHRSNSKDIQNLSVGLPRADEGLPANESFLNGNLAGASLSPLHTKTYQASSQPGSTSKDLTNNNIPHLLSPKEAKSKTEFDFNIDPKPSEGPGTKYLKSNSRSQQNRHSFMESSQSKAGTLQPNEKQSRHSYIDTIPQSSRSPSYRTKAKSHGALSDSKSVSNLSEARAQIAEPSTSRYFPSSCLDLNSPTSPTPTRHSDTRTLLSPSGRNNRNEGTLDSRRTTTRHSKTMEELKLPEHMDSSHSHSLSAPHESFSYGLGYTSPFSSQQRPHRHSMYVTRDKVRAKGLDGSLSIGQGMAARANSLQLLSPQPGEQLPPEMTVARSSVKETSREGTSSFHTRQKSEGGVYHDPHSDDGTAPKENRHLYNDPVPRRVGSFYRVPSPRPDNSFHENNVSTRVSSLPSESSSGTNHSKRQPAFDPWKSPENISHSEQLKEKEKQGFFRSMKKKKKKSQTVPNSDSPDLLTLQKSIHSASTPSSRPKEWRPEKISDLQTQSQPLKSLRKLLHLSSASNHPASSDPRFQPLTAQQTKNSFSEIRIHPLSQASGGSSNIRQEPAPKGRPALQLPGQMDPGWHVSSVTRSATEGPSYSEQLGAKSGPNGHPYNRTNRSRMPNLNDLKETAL

CCCCN(CCCC)C(=O)CN1C[C@H](c2cc(OC)c3c(c2)OCO3)[C@@H](C(=O)O)[C@@H]1CC(C)(C)CCC
remaining binding (cell-free assay; competition with immobilised ligand): 71.4%

O=C(NCCCN1CCOCC1)c1ccc(Nc2ncc(Cl)c(-c3ccc(Cl)s3)n2)cc1
remaining binding (binding; competition with immobilised ligand): 26%

N[C@H]1CCN(c2nccc(-c3cnn4ncccc34)n2)C1
remaining binding (binding): 100%

COc1cnc(Nc2cccc(S(N)(=O)=O)c2)nc1N1CCN(c2ccccc2)CC1
remaining binding (binding; competition with immobilised ligand): 72%

O=C(NCc1ncc(C(F)(F)F)cc1Cl)c1ccc2c(c1)C1(CCS(=O)(=O)CC1)[C@H](C1CC1)N2S(=O)(=O)c1ccc(F)cc1
remaining binding (cell-free assay; competition with immobilised ligand): 78%

O=C(c1ccc(Nc2nccc(-c3cc4ccccc4s3)n2)cc1)N1CCC(N2CCCC2)CC1
remaining binding (binding; competition with immobilised ligand): 91%

CC(=O)Nc1c(C(C)=O)c(=O)n(C)c2nc(-c3ccc(Cl)cc3Cl)c(-c3ccc(Cl)cc3)cc12
remaining binding (cell-free assay; competition with immobilised ligand): 100%

C=CC(=O)N1CCC(C(=O)NCC(=O)N2CCN(c3nc(-c4cnc(N)nc4C(F)F)nc(N4CCOCC4)n3)CC2)CC1
remaining binding (binding; competition with immobilised ligand): 100%

Cc1nccc(COC(=O)N2C[C@@H]3[C@@H](CNC(=O)c4ccc5[nH]nnc5c4)[C@@H]3C2)n1
remaining binding (cell-free assay; competition with immobilised ligand): 87%

CC1CCCN1c1nccc(-c2cnn3ncccc23)n1 (centres unmarked)
remaining binding (binding): 100%

CNCc1ccccc1-c1csc([C@@H](C)Nc2nc(C)nc3cc(OC)c(OC)cc23)c1
remaining binding (cell-free assay; competition with immobilised ligand): 94%

CN(CCCC(F)(F)F)c1nccc(-c2cnn3ncccc23)n1
remaining binding (binding): 100%

C[C@@H](c1cccc(C#N)c1)n1cc(Cl)cc(C(N)=O)c1=N
remaining binding (binding; competition with immobilised ligand): 89%

COc1cnc(Nc2cccc(S(N)(=O)=O)c2)nc1N1CCN(c2ccccc2)C(=O)C1
remaining binding (binding; competition with immobilised ligand): 100%

C[C@H]1CCN(c2nccc(-c3cnn4ncccc34)n2)C1
remaining binding (binding): 100%

O=C(Nc1c[nH]nc1C(=O)NC1CCNCC1)c1cc(F)cc(F)c1
remaining binding (binding; competition with immobilised ligand): 0.2%

Cc1cnn2ncc(-c3ccnc(N(C)C)n3)c2c1
remaining binding (binding): 86%

Cc1cnc(Nc2ccc(C(=O)N3CCC(N4CCCC4)CC3)cc2)nc1-c1cc2ccccc2s1
remaining binding (binding; competition with immobilised ligand): 69%

Nc1ncc2c(n1)-c1c([nH]c3ccc(C#CC4CC4)cc13)CCCC2
remaining binding (binding; competition with immobilised ligand): 90%

CN(C)c1nccc(-c2cnn3ncccc23)n1
remaining binding (binding): 100%
